Results on 11 compounds are retold here after ChEMBL document CHEMBL2439948, “Discovery of DF-461, a Potent Squalene Synthase Inhibitor” (ACS Med Chem Lett, 2013).

One series has as its system Hepatocyte. The series is described as follows: Inhibition of cholesterol synthesis in rat hepatocytes assessed as formation of cholesterol using [14C]mevalonolactone as substrate after 1 hr by liquid scintillation counting. The series is classed as functional, cell-based.
The target of the next series is T1, Squalene synthase (Rattus norvegicus, UniProt Q02769).
T1 sequence (Q02769 whole entry): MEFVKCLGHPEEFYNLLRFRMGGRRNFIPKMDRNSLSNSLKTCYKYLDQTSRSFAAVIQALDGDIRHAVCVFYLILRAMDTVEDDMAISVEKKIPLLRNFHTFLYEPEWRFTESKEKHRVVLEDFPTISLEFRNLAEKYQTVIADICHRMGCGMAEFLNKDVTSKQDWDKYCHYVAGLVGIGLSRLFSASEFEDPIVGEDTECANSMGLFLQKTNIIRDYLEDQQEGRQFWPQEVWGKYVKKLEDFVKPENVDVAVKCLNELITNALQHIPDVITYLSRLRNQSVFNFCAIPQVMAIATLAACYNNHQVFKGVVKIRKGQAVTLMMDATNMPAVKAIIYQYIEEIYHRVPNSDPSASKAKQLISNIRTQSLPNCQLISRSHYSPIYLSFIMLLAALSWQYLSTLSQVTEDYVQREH
The series is described as follows: Inhibition of rat hepatic microsomal squalene synthase using [3H]FPP as substrate after by scintillation spectrophotometry.

Series [1] is described as follows: Lipophilicity, log D of the compound at pH 7.4. Type of series: physicochemical. Particulars: buffer.
Series [2] has as its system Rattus norvegicus. The series is described as follows: Inhibition of cholesterol synthesis in Wistar rat at 3 mg/kg, po administered as single dose prior to [14C]mevalonolactone injection measured after 1 hr by liquid scintillation counting.
Series [3] deals with Rattus norvegicus. Nature of the series: Inhibition of cholesterol synthesis in Wistar rat at 1 mg/kg, po administered as single dose prior to [14C]mevalonolactone injection measured after 4 hrs by liquid scintillation counting. Type of series: functional. The essentials:
(§1)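 Rats given a single oral dose of 1 mg/kg; hepatic cholesterol synthesis inhibition (%) determined at 1, 4 and 7 h after dosing.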

Series [4] relates to Rattus norvegicus. Nature of the series: Inhibition of cholesterol synthesis in Wistar rat at 1 mg/kg, po administered as single dose prior to [14C]mevalonolactone injection measured after 1 hr by liquid scintillation counting. The series is classed as functional. In a few lines:
as §1

Series [5] concerns marmosets. Nature of the series: Reduction in HDL cholesterol level in marmosets at 30 mg/kg/day, po for 7 days. More on the design: scale not given: the % may be the effect or the level left. Type of series: functional, Callitrichinae sp. In a few lines:
(§2)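 Marmosets dosed orally at 30 mg/kg/day for 7 days. Plasma total, non-HDL and HDL cholesterol and triglyceride reported as mean percentage change from each animal's initial values (n = 7, 8). Significance was tested against initial values.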

Series [6] relates to Rattus norvegicus. The series is described as follows: Inhibition of cholesterol synthesis in po dosed Wistar rat administered as single dose prior to [14C]mevalonolactone injection measured after 7 hrs by liquid scintillation counting. The series is classed as functional.
The subject of series [7] is Rattus norvegicus. The series is described as follows: Inhibition of cholesterol synthesis in Wistar rat at 3 mg/kg, po in presence of [14C]acetic acid. Type of series: functional, organism-based. More on the design: dose 3 mg/kg. In a few lines: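 Rats given a single 3 mg/kg oral dose; hepatic cholesterol synthesis inhibition expressed as % at 1 h post-dose.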
Series [8] deals with marmosets. The series is described as follows: Reduction in non-HDL cholesterol level in marmosets at 30 mg/kg/day, po for 7 days. More on the design: scale not given: the % may be the effect or the level left. The series is classed as functional, Callitrichinae sp. The essentials: as §2
The subject of series [9] is marmosets. The series is described as follows: Reduction in triglyceride level in marmosets at 30 mg/kg/day, po for 7 days. Type of series: functional, Callitrichinae sp. More on the design: scale not given: the % may be the effect or the level left. In a few lines:
as §2

The test system of series [10] is marmosets. The series is described as follows: Reduction in total cholesterol level in marmosets at 30 mg/kg/day, po for 7 days. Type of series: functional, Callitrichinae sp. More on the design: scale not given: the % may be the effect or the level left. The essentials:
as §2

In series [11] the test system is Rattus norvegicus. Nature of the series: Inhibition of cholesterol synthesis in Wistar rat at 1 mg/kg, po administered as single dose prior to [14C]mevalonolactone injection measured after 7 hrs by liquid scintillation counting. The series is classed as functional. The essentials: as §1
Series [12] has as its system Rattus norvegicus. The series is described as follows: Partition co-efficient, Kp in rats liver assessed per gram of tissue at 3 mg/kg, po administered as single dose measured at 1 hr.
Series [13] deals with Rattus norvegicus. Nature of the series: Drug uptake in rats liver assessed per gram of tissue at 3 mg/kg, po administered as single dose measured at 1 hr.

One may read the IC50 as the midpoint of a concentration-inhibition curve. The logD is the decadic logarithm of the distribution of all forms, ionised or not, between an organic phase and buffer at a given pH. One may read the inhibition in vivo as the percentage by which the read-out fell short of the control. By ED50 is commonly meant the midpoint of the dose-response relation.

Active and inactive are the calls of the source. The rule behind the calls is not given here.

Regarding `COc1cccc([C@H]2O[C@H](CCn3cc(C(=O)O)cn3)c3nnc(C)n3-c3ccc(Cl)cc32)c1OC` (relative stereo), the IC50 stood at 290 nM in the series with Hepatocyte and 36 nM against Squalene synthase. For the same compound, in [1], the pH-dependent lipophilicity (logD) was -0.4. Besides, at 3 mg/kg the inhibition in vivo in the series with Rattus norvegicus [2] was 30%.
Turning to `COc1cccc([C@H]2O[C@H](CC(=O)O)c3nnc(C(F)(F)F)n3-c3ccc(Cl)cc32)c1Cl`, the inhibition in vivo at 1 mg/kg came to 77% in the series on Rattus norvegicus [3], 93% in the series with Rattus norvegicus [4] and 55% in the series on Rattus norvegicus [11]. Also, the IC50 in the series on Hepatocyte stood at 19 nM; at Squalene synthase, 1.1 nM. Further, the Activity in the series with marmosets [5] turned out to be 16%; in the series with marmosets [8], 53%; with marmosets [9], 24%; in the series on marmosets [10] it was 39%. The compound further gave an ED50 in the series with Rattus norvegicus [6] of 0.11 mg/kg. Moreover, the inhibition entry in the series with Rattus norvegicus [7] is “Active”.
Turning to `COc1cccc([C@H]2O[C@H](CC(=O)O)c3nnc(C(F)(F)F)n3-c3ccc(Cl)cc32)c1C`, the inhibition in vivo at 1 mg/kg in the series on Rattus norvegicus [3] stood at 69%; in the series on Rattus norvegicus [4], 87%; with Rattus norvegicus [11] it was 45%. In addition, the IC50 stood at 46 nM in the series on Hepatocyte and 0.85 nM at Squalene synthase. Besides, the Activity in the series on marmosets [5] is listed as 8%; in the series with marmosets [8] it was 42%; with marmosets [9], 34%; in the series with marmosets [10], 32%.
With `COc1cccc([C@H]2O[C@H](CCn3cc(C(=O)O)cn3)c3nnc(C(C)C)n3-c3ccc(Cl)cc32)c1OC` (relative stereo), the IC50 in the series with Hepatocyte came out at 91 nM; against Squalene synthase, 11 nM. The compound further displayed a logD in series [1] of 0.37. In addition, the inhibition in vivo at 3 mg/kg in the series on Rattus norvegicus [2] came to 15%.
Consider `COc1cccc([C@H]2O[C@H](CCn3cc(C(=O)O)cn3)c3nnc(CF)n3-c3ccc(Cl)cc32)c1OC` (relative stereo), for which the figures for the IC50 with Hepatocyte and at Squalene synthase were 77 nM and 6 nM, respectively. In the series on Rattus norvegicus [2], the inhibition in vivo at 3 mg/kg is 48%.
`CC(C)c1c(C(=O)Nc2ccccc2)c(-c2ccccc2)c(-c2ccc(F)cc2)n1CC[C@@H](O)C[C@@H](O)CC(=O)O`: the inhibition entry in the series with Rattus norvegicus [7] was “Active”.
Regarding `COc1cccc([C@H]2O[C@H](CC(=O)O)c3nnc(C(F)(F)F)n3-c3ccc(Cl)cc32)c1OC`, the inhibition in vivo at 1 mg/kg with Rattus norvegicus [3] was found to be 78%; in the series with Rattus norvegicus [4], 88%; with Rattus norvegicus [11], 45%. The values for the IC50 with Hepatocyte and on Squalene synthase were 38 nM and 1.6 nM, respectively. Further, the Activity was 3% in the series with marmosets [5], 44% with marmosets [8], 29% in the series with marmosets [9] and 29% in the series with marmosets [10]. For the same compound, the Kp at 1 h in the series on Rattus norvegicus [12] was 66. Besides, the concentration at 1 h in the series on Rattus norvegicus [13] was 1040 ng/g.
In the case of `COc1cccc([C@H]2O[C@H](CC(=O)N3CCC(CC(=O)O)CC3)C(=O)N(CC(C)(C)COC(C)=O)c3ccc(Cl)cc32)c1OC` [LAPAQUISTAT ACETATE], the Activity is recorded as 10% with marmosets [5], 19% in the series with marmosets [8], 25% with marmosets [9] and 17% in the series with marmosets [10]. The same compound gave an ED50 in the series on Rattus norvegicus [6] of 3.8 mg/kg.
On to `COc1cccc([C@H]2O[C@H](CCn3cc(C(=O)O)cn3)c3nnc(C(F)(F)F)n3-c3ccc(Cl)cc32)c1OC` (relative stereo), for which the IC50 in the series on Hepatocyte stood at 130 nM; against Squalene synthase it was 3.2 nM. For the same compound, the logD in series [1] came out at 0.83. Further, the inhibition in vivo at 3 mg/kg in the series on Rattus norvegicus [2] stood at 71%.
For the compound `COc1cccc([C@H]2O[C@H](CC(=O)O)c3nnc(C(F)(F)F)n3-c3ccc(Cl)cc32)c1OC(F)(F)F`, the inhibition in vivo at 1 mg/kg in the series with Rattus norvegicus [3] was determined as 67%; in the series on Rattus norvegicus [4] it was 77%; with Rattus norvegicus [11] it was 48%. Moreover, the half-maximal inhibitory concentration (IC50) with Hepatocyte came to 28 nM; against Squalene synthase, 0.7 nM.
`CCc1c(OC)cccc1[C@H]1O[C@H](CC(=O)O)c2nnc(C(F)(F)F)n2-c2ccc(Cl)cc21`: the figures for the inhibition in vivo at 1 mg/kg in the series on Rattus norvegicus [3], in the series with Rattus norvegicus [4] and in the series with Rattus norvegicus [11] were 57%, 76% and 21%, respectively. The IC50 in the series with Hepatocyte was 18 nM; at Squalene synthase, 0.36 nM.
